Legend:
Pyruvate kinase PKM = Pyruvate kinase PKM (Homo sapiens, UniProt P14618); assay: Activation of N-terminal His -tagged human PKM2 expressed in Escherichia coli BL21 using PEP as substrate measured at 30 secs intervals for between 3 and 6 mins by fluorescent pyruvate kinase-lactate dehydrogenase coupled assay
PC-3 = assay: Antiproliferative activity against human PC3 cells after 48 hrs by MTS assay; assay type: functional, cell-based; details: PC-3, 48 h
Summary of the method: (§1)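 Cells grown in RPMI 1640 with 9% FBS at 37°C, 5% CO2. 3000-10000 cells/well were left to attach 12 h, then given compound at five concentrations, or DMSO as vehicle control, for 48 h. MTS was added for 3 h at 37°C and absorbance read at 490 nm. IC50 (50% growth inhibition) was taken from triplicate dose-response curves.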

HeLa = assay: Antiproliferative activity against human HeLa cells after 48 hrs by MTS assay; assay type: functional, cell-based; summary of the method: as §1
HCT-116 = assay: Antiproliferative activity against human HCT116 cells after 48 hrs by MTS assay; assay type: functional, cell-based; details: HCT-116, 48 h; summary of the method: as §1
NCI-H1299 = assay: Antiproliferative activity against human H1299 cells after 48 hrs by MTS assay; assay type: functional, cell-based; details: NCI-H1299, 48 h; summary of the method: as §1
[1] = Antiproliferative activity against HELF after 48 hrs by MTS assay; parameters: species or system Homo sapiens; summary of the method: as §1

Chain of Pyruvate kinase PKM (P14618 whole entry): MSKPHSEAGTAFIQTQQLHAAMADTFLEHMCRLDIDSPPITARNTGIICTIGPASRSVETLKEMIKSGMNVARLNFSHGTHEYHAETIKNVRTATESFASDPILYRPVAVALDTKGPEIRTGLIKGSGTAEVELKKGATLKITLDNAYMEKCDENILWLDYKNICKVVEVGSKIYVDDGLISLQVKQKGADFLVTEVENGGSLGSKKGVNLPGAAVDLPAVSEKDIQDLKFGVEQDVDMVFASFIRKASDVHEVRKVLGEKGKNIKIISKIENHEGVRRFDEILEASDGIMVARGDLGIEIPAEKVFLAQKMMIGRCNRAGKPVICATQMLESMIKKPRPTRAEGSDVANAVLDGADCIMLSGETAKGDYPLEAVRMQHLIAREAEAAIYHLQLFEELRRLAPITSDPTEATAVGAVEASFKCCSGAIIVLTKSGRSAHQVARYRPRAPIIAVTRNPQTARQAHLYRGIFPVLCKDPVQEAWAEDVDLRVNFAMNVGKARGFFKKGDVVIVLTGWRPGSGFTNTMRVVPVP

| SMILES | AC50 (Pyruvate kinase PKM) | IC50 (PC-3) | IC50 (HeLa) | IC50 (HCT-116) | IC50 (NCI-H1299) | IC50 [1] |
| --- | --- | --- | --- | --- | --- | --- |
| CS(=O)(=O)c1cccc(-c2ccc(CN3C(=S)SCC3(O)c3ccc(NS(=O)(=O)c4ccc5c(c4)OCCO5)cc3)cn2)c1 (stereo not given) | 17.6 µM | 1350 nM | 510 nM | 920 nM | 1020 nM |  |
| Cc1cccc(S(=O)(=O)Nc2ccc(C3(O)CSC(=S)N3Cc3cccnc3)cc2)c1 (stereo not given) | 6.25 µM | 1110 nM | 1140 nM | 1730 nM | 1680 nM |  |
| O=S(=O)(Nc1ccc(C2(O)CSC(=S)N2Cc2cnccn2)cc1)c1ccc2c(c1)OCCO2 (stereo not given) | 2.15 µM | 920 nM | 550 nM | 850 nM | 1720 nM |  |
| O=S(=O)(Nc1ccc(C2(O)CSC(=S)N2Cc2cccnc2)cc1)c1ccccc1N1CCOCC1 (stereo not given) | > 20 µM | 8620 nM | 1330 nM | 3450 nM | 1240 nM |  |
| Cc1ccncc1CN1C(=S)SCC1(O)c1ccc(NS(=O)(=O)c2ccc3c(c2)OCCO3)cc1 (stereo not given) | > 20 µM | 1530 nM | 340 nM | 410 nM | 510 nM | 7.21 µM |
| O=S(=O)(Nc1ccc(C2(O)CSC(=S)N2Cc2cccnc2)cc1)c1ccccc1F (stereo not given) | > 20 µM | 2680 nM | 550 nM | 1180 nM | 1450 nM |  |
| O=S(=O)(Nc1ccc(C2(O)CSC(=S)N2Cc2cccnc2)cc1)c1cccc(F)c1 (stereo not given) | > 20 µM | 2190 nM | 480 nM | 4110 nM | 1140 nM |  |
| O=S(=O)(Nc1ccc(-c2csc(=S)n2Cc2cccnc2)cc1)c1cccc2cccnc12 | > 20 µM | > 20000 nM | > 20000 nM | > 20000 nM | > 20000 nM |  |
| Cc1ccc(S(=O)(=O)Nc2ccc(C3(O)CSC(=S)N3Cc3cccnc3)cc2)cc1 (stereo not given) | > 20 µM | 940 nM | 440 nM | 2180 nM | 1200 nM |  |
| COc1ccc(Cl)cc1S(=O)(=O)Nc1ccc(C2(O)CSC(=S)N2Cc2cccnc2)cc1 (stereo not given) | > 20 µM | 4510 nM | 1110 nM | 3690 nM | 1620 nM |  |
| O=S(=O)(Nc1ccc(C2(O)CSC(=S)N2Cc2cccnc2)cc1)c1ccccc1 (stereo not given) | 2.96 µM | 990 nM | 450 nM | 1700 nM | 1440 nM |  |
| O=S(=O)(Nc1ccc(C2(O)CSC(=S)N2Cc2cccnc2)cc1)c1cccs1 (stereo not given) | 1.47 µM | 1250 nM | 420 nM | 1440 nM | 1230 nM |  |
| O=C1COc2ccc(S(=O)(=O)Nc3ccc(C4(O)CSC(=S)N4Cc4cccnc4)cc3)cc2N1 (stereo not given) | > 20 µM | 1950 nM | 780 nM | 1840 nM | 2120 nM |  |
| COc1ncccc1CN1C(=S)SCC1(O)c1ccc(NS(=O)(=O)c2ccc3c(c2)OCCO3)cc1 (stereo not given) | > 20 µM | 1130 nM | 410 nM | 740 nM | 830 nM | 10.4 µM |
| O=C1CCc2cc(S(=O)(=O)Nc3ccc(C4(O)CSC(=S)N4Cc4cccnc4)cc3)ccc2N1 (stereo not given) | 0.74 µM | 4290 nM | 710 nM | 1640 nM | 1650 nM |  |
| N#Cc1ccc(S(=O)(=O)Nc2ccc(C3(O)CSC(=S)N3Cc3cccnc3)cc2)cc1 (stereo not given) | > 20 µM | 4110 nM | 770 nM | 1800 nM | 1470 nM |  |
| O=[N+]([O-])c1ccccc1S(=O)(=O)Nc1ccc(C2(O)CSC(=S)N2Cc2cccnc2)cc1 (stereo not given) | > 20 µM | 3870 nM | 610 nM | 2300 nM | 1750 nM |  |
| O=S(=O)(Nc1ccc(C2(O)CSC(=S)N2Cc2ccc3nccn3c2)cc1)c1ccc2c(c1)OCCO2 (stereo not given) | 7.07 µM | 1330 nM | 450 nM | 770 nM | 790 nM | 4.91 µM |
| Cc1ccccc1S(=O)(=O)Nc1ccc(C2(O)CSC(=S)N2Cc2cccnc2)cc1 (stereo not given) | 1.19 µM | 1580 nM | 550 nM | 2410 nM | 1630 nM |  |

| SMILES | AC50 (Pyruvate kinase PKM) | IC50 (PC-3) | IC50 (HeLa) | IC50 (HCT-116) | IC50 (NCI-H1299) | IC50 [1] |
| --- | --- | --- | --- | --- | --- | --- |
| O=c1ccc2cc(S(=O)(=O)Nc3ccc(C4(O)CSC(=S)N4Cc4cccnc4)cc3)ccc2o1 (stereo not given) | > 20 µM | 2400 nM | 690 nM | 1410 nM | 1650 nM |  |
| O=S(=O)(Cc1ccccc1)Nc1ccc(C2(O)CSC(=S)N2Cc2cccnc2)cc1 (stereo not given) | 7.24 µM | 2440 nM | 1260 nM | 3320 nM | 1550 nM |  |
| O=S(=O)(Nc1ccc(C2(O)CSC(=S)N2Cc2cnc3ccccc3c2)cc1)c1ccc2c(c1)OCCO2 (stereo not given) | 1.75 µM | 1280 nM | 550 nM | 1280 nM | 1810 nM |  |
| COc1cccc(S(=O)(=O)Nc2ccc(C3(O)CSC(=S)N3Cc3cccnc3)cc2)c1 (stereo not given) | 5.95 µM | 930 nM | 590 nM | 2620 nM | 930 nM | 6.9 µM |
| O=S(=O)(Nc1ccc(C2(O)CSC(=S)N2Cc2cccnc2)cc1)c1cccc2cccnc12 (stereo not given) | 0.52 µM | 2350 nM | 840 nM | 2110 nM | 2430 nM |  |
| CS(=O)(=O)Nc1ccc(C2(O)CSC(=S)N2Cc2cccnc2)cc1 (stereo not given) | > 20 µM | 2200 nM | 860 nM | 1560 nM | 1250 nM |  |
| O=S(=O)(Nc1ccc(C2(O)CSC(=S)N2Cc2cccnc2)cc1)c1ccc2ccccc2c1 (stereo not given) | > 20 µM | 1520 nM | 460 nM | 1650 nM | 810 nM | 8.05 µM |
| O=S(=O)(Nc1ccc(C2(O)CSC(=S)N2Cc2cccnc2)cc1)c1c[nH]c2ncccc12 (stereo not given) | 1.41 µM | 1260 nM | 760 nM | 1550 nM | 2000 nM |  |
| O=S(=O)(Nc1ccc(C2(O)CSC(=S)N2Cc2ccncc2)cc1)c1ccc2c(c1)OCCO2 (stereo not given) | > 20 µM | 700 nM | 470 nM | 660 nM | 750 nM | 8.31 µM |
| O=S(=O)(Nc1ccc(C2(O)CSC(=S)N2CCc2cccnc2)cc1)c1ccc2c(c1)OCCO2 (stereo not given) | > 20 µM | 2160 nM | 620 nM | 1040 nM | 1280 nM |  |
| O=[N+]([O-])c1cccc(-c2ccccc2S(=O)(=O)Nc2ccc(C3(O)CSC(=S)N3Cc3cccnc3)cc2)c1 (stereo not given) | > 20 µM | 3260 nM | 1400 nM | 3890 nM | 2960 nM |  |
| O=[N+]([O-])c1ccc(S(=O)(=O)Nc2ccc(C3(O)CSC(=S)N3Cc3cccnc3)cc2)cc1 (stereo not given) | > 20 µM | 1310 nM | 260 nM | 2720 nM | 1220 nM |  |
| CN(c1ccc(C2(O)CSC(=S)N2Cc2cccnc2)cc1)S(=O)(=O)c1cccc2cccnc12 (stereo not given) | > 20 µM | 6150 nM | 930 nM | 2320 nM | 2470 nM |  |
| O=S(=O)(Nc1ccc(C2(O)CSC(=S)N2Cc2cccnc2)cc1)c1ccccc1-c1ccccc1 (stereo not given) | > 20 µM | 2810 nM | 1100 nM | 6110 nM | 2700 nM |  |
| CC(=O)O[C@H]1C(=O)[C@@]2(C)[C@H]([C@H](OC(=O)c3ccccc3)[C@]3(O)C[C@H](OC(=O)[C@H](O)[C@@H](NC(=O)c4ccccc4)c4ccccc4)C(C)=C1C3(C)C)[C@]1(OC(C)=O)CO[C@@H]1C[C@@H]2O [PACLITAXEL] |  | 4570 nM |  | 1370 nM | 7830 nM |  |
| O=S(=O)(Nc1ccc(C2(O)CSC(=S)N2Cc2cccnc2)cc1)c1cccc2ccccc12 (stereo not given) | > 20 µM | 1690 nM | 630 nM | 2610 nM | 1530 nM |  |
| O=S(=O)(Nc1ccc(C2(O)CSC(=S)N2Cc2cccnc2)cc1)c1ccc(F)cc1 (stereo not given) | > 20 µM | 1400 nM | 570 nM | 3500 nM | 1310 nM |  |
| Cc1cc(C)c(S(=O)(=O)Nc2ccc(C3(O)CSC(=S)N3Cc3cccnc3)cc2)c(C)c1 (stereo not given) | > 20 µM | 1330 nM | 940 nM | 1650 nM | 1750 nM |  |
| COc1ccc(S(=O)(=O)Nc2ccc(C3(O)CSC(=S)N3Cc3cccnc3)cc2)cc1 (stereo not given) | 4.69 µM | 1070 nM | 480 nM | 1750 nM | 960 nM | 8.63 µM |

— ChEMBL document CHEMBL4138196, “Discovery and structure-activity relationship of novel 4-hydroxy-thiazolidine-2-thione derivatives as tumor cell specific pyruvate kinase M2 activators” (Eur J Med Chem, 2018)
